Series [1] deals with Rattus norvegicus. The experiment in a line: Anticonvulsant activity in po dosed Sprague-Dawley rat model of maximal electroshock-induced seizure assessed as time required for suppression of tonic hind limb extension. The format is functional. Summed up:
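Rats dosed p.o. and tested by MES at 150 mA. ED50 derived by probit analysis from quantitative dose groups, run at the time of peak effect (hours).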
For orientation: Protection in the maximal electroshock model is a classic sign of anticonvulsant action.

Series [2] relates to Rattus norvegicus. Put plainly: Anticonvulsant activity in hippocampal kindling Sprague-Dawley rat model assessed as after discharge time at 100 mg/kg, ip administered as single dose measured after 75 mins. In kind it is functional. Summed up: (§1)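 Rats implanted with a hippocampal electrode and kindled with suprathreshold trains (200 µA, 10 s, 50 Hz) every 30 min for 6 h on alternate days until fully kindled. One week later they received a single i.p. dose. Seizure score (Racine scale) and afterdischarge duration were recorded at 0–135 min and compared with the control stimulus given 15 min before dosing; each animal served as its own control. Values are mean ± SEM.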

Series [3] concerns Astrocyte. The experiment in a line: Cytotoxicity against mouse astrocytes at 10 to 200 uM after 24 hrs by MTT assay. In kind it is cell-based. Summed up: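 Mouse astrocyte line (CRL-2541) grown in DMEM with 10% FBS at 37 °C, 5% CO2. Seeded at 1×10^4 per well in 1% FBS medium, treated with 10–200 µM for 24 h against vehicle controls. MTT reagent added for 4 h at 37 °C, crystals dissolved, absorbance read at 570 nm.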
Background: Tetrazolium dyes change colour on reduction, which living cells bring about.

Series [4] relates to Rattus norvegicus. Put plainly: Anticonvulsant activity in hippocampal kindling Sprague-Dawley rat model assessed as after discharge time at 100 mg/kg, ip administered as single dose measured immediately. In kind it is functional. Summed up:
as §1

Series [5] relates to Mus musculus. The experiment in a line: Anticonvulsant activity in ip dosed CF-1 mouse model of maximal electroshock-induced seizure assessed as time required for suppression of tonic hind limb extension. The format is functional.
Series [6] is described as follows: Neurotoxicity in Sprague-Dawley rat at 100 mg/kg, ip measured after 4 hrs by rotarod test. In kind it is toxicity, organism-based. As to conditions: in vivo. Summed up:
(§2)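 Rat neurotoxicity after i.p. or p.o. dosing was scored as animals impaired / animals tested at each time point. For p.o. dosing, TD50 was obtained by probit analysis.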
(In general: The rotarod test checks motor coordination on a turning rod.)

Series [7] has as its system Rattus norvegicus. Put plainly: Anticonvulsant activity in hippocampal kindling Sprague-Dawley rat model assessed as after discharge time at 50 mg/kg, ip administered as single dose measured after 105 mins. The format is functional. Summed up:
as §1

Series [8] relates to Rattus norvegicus. The experiment in a line: Anticonvulsant activity in hippocampal kindling Sprague-Dawley rat model assessed as after discharge time at 100 mg/kg, ip administered as single dose measured after 105 mins. In kind it is functional. Summed up: as §1
Series [9] relates to Rattus norvegicus. Put plainly: Anticonvulsant activity in hippocampal kindling Sprague-Dawley rat model assessed as decrease of seizure score at 100 mg/kg, ip administered as single dose measured up to 135 mins. In kind it is functional, organism-based. Summed up:
as §1

Series [10] is described as follows: Neurotoxicity in Sprague-Dawley rat at 100 mg/kg, ip measured after 2 hrs by rotarod test. Conditions: in vivo, 2 h. The format is toxicity, organism-based. Summed up:
as §2

A short description of series [11]: Neurotoxicity in CF-1 mouse at 300 mg/kg, ip measured after 0.5 hrs by rotarod test. As to conditions: in vivo. In kind it is toxicity, organism-based. Summed up: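 Mice dosed i.p. were placed on a 1 in. knurled rod turning at 6 rpm. Toxicity was scored as failure to keep balance for at least 1 min, i.e. falling off three or more times. Results are reported as animals showing toxicity / animals tested at each time point.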

The test system of series [12] is Mus musculus. The experiment in a line: Anticonvulsant activity in CF-1 mouse model of maximal electroshock-induced seizure assessed as suppression of tonic hind limb extension at 100 mg/kg, ip measured at 0.25 hrs post dose. In kind it is functional, organism-based. Summed up:
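Mice dosed i.p. and given maximal electroshock at 50 mA. Read-out is protection, reported as number protected / number tested at 0.25, 0.5, 1 and 4 h after dosing.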

Calls of active or inactive are those of the source.

Turning to `Cc1cccc(C)c1OCC(=O)N[C@H](C)CO`, the Time in series [1] worked out at 0.5 h; in series [2], 80 s; in [4], 68 s; in [5], 0.25 h; in series [7], 77 s; in series [8], 77 s. In addition, the Activity entry in [3], in series [6] and in [10] was “Non-Toxic” in each case. In addition, the result in [9] was Active.

In the case of `CCC(O)CNC(=O)COc1c(C)cccc1C` (configuration not stated), the Activity result in series [11] is recorded as “Toxic”. Moreover, in [12], the result was Active.

These data come from ChEMBL document CHEMBL4368872, “Synthesis and anticonvulsant activity of phenoxyacetyl derivatives of amines, including aminoalkanols and amino acids” (Medchemcomm, 2018).
